Results reported in paper PMC12377326 (RSC Advances, 2025).
Where “and” joins values, the source holds several entries; their conditions need not be identical. Identical values can stand only once.

Experiments:
hCA I = hCA I (Homo sapiens, UniProt P00915); experiment: hCA I counterscreen; type: biochemical; details: for S I = (IC50 hCA I, nM)/(IC50 hCA IX, nM): selectivity for CA IX over CA I
Method in brief: (§1)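 Recombinant human enzymes, >95% pure: hCA I (Ala2–Phe261) for line 1 and hCA II (Ser2–Lys260) for line 2. Run under the same conditions as the hCA IX assay at 25 °C. IC50 is the mean ± SD, n = 3. Where solubility prevented a full titration, IC50 was extrapolated from the linear range of the curve. Selectivity index = IC50 (hCA I or hCA II, nM)/IC50 (hCA IX, nM).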

hCA IX [1] = target: T1, hCA IX (Homo sapiens, UniProt Q16790); experiment: Steady-state CO2-hydrase enzyme kinetics; type: biochemical; details: Lineweaver–Burk and Michaelis–Menten plots; unchanged Km, reduced Vmax
hCA II = hCA II (Homo sapiens, UniProt P00918); experiment: hCA II counterscreen; type: biochemical; details: for S II = (IC50 hCA II, nM)/(IC50 hCA IX, nM): selectivity for CA IX over CA II
Method in brief: as §1

hCA IX [2] = target: T1, hCA IX; experiment: biochemical; details: stopped-flow CO2-hydrase assay

Chain of hCA I (P00915 2-261): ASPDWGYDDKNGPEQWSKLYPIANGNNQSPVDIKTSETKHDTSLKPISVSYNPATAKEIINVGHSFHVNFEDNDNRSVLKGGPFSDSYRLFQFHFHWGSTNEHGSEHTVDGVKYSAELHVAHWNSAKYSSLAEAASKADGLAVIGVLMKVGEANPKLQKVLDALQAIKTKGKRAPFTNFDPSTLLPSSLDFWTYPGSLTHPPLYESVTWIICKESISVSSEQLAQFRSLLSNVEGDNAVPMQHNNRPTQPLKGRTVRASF

IC50 (hCA I)	S I = (IC50 hCA I, nM)/(IC50 hCA IX, nM) (hCA I)	mode of inhibition (hCA IX [1])	IC50 (hCA II)	S II = (IC50 hCA II, nM)/(IC50 hCA IX, nM) (hCA II)	S I = (IC50 hCA I, nM)/(IC50 hCA IX, nM) (hCA I; listed as palustric)	S II = (IC50 hCA II, nM)/(IC50 hCA IX, nM) (hCA II; listed as palustric)	S I = (IC50 hCA I, nM)/(IC50 hCA IX, nM) (hCA I; listed as pimaric)	IC50 (hCA IX [2]; IC50 CA IX (printed in μM), mean ± SD)	IC50 (hCA IX [2]; IC50 hCA IX, pH 7.4, 25 °C, mean ± SD (n = 3))	S II = (IC50 hCA II, nM)/(IC50 hCA IX, nM) (hCA II; listed as pimaric)	SMILES
1500 ± 120 nM	10 and 10.2	non-competitive	680 ± 50 nM	4.6							CC(C)C1=CC[C@H]2C(=C1)CC[C@@H]1[C@]2(C)CCC[C@@]1(C)C(=O)O [Levopimaric acid, levopimaric acid]
2250 ± 200 nM	7.8	non-competitive	1450 ± 120 nM	5.0	≈ 8	≈ 5					CC(C)C1=CC2=C(CC1)[C@@]1(C)CCC[C@@](C)(C(=O)O)[C@@H]1CC2 [Palustric acid, palustric acid]
2700 ± 250 nM	7.9	non-competitive	1620 ± 130 nM	4.8			≈ 8	0.341 ± 0.0064 µM	0.341 ± 0.00637 µM	≈ 5	C=C[C@@]1(C)C=C2CC[C@@H]3[C@](C)(CCC[C@@]3(C)C(=O)O)[C@H]2CC1 [Pimaric acid, pimaric acid]
